Here are results for 23 molecules from ChEMBL document CHEMBL2424553, “Synthesis, molecular docking and kinetic properties of β-hydroxy-β-phenylpropionyl-hydroxamic acids as Helicobacter pylori urease inhibitors” (Eur J Med Chem, 2013).

In test [1] the target is T1, Urease subunit alpha/Urease subunit beta (Helicobacter pylori (strain ATCC 700392 / 26695) (Campylobacterpylori), UniProt P69996). Put plainly: Inhibition of urease extracted from Helicobacter pylori ATCC 43504 assessed as ammonia production preincubated for 1.5 hrs by indophenol-based method. A digest of the protocol:
(§1)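 H. pylori ATCC 43504 grown 24 h at 37 °C in Brucella broth with 10% heat-inactivated horse serum under microaerobic gas (5% O2, 10% CO2, 85% N2). Cells pelleted (5000 g, 4 °C) and washed twice in PBS pH 7.4 to prepare urease. Enzyme pre-incubated with test compound 1.5 h at room temperature. Ammonia measured by the indophenol method. Run in triplicate.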

In test [2] the target is T1, Urease subunit alpha/Urease subunit beta. Put plainly: Inhibition of urease in Helicobacter pylori ATCC 43504 intact cell assessed as ammonia production preincubated for 1.5 hrs by indophenol-based method. A digest of the protocol:
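H. pylori grown 24 h at 37 °C in Brucella broth with 10% heat-inactivated horse serum, microaerobic (5% O₂, 10% CO₂, 85% N₂); cells pelleted (5000 g, 4 °C), PBS-washed (pH 7.4), suspended at 4.0 × 10⁷ CFU/mL. Suspension with test compound preincubated 1.5 h at room temperature; ammonia measured by Weatherburn indophenol method.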

Test [3] addresses T2, Urease subunit alpha/Urease subunit beta (Helicobacter pylori (strain ATCC 700392 / 26695) (Campylobacterpylori)) (UniProt P69996+P14916). The experiment in a line: Ratio of IC50 for urease in Helicobacter pylori ATCC 43504 intact cell to IC50 for urease extracted from Helicobacter pylori ATCC 43504.
Test [4] has as its target T2, Urease subunit alpha/Urease subunit beta (Helicobacter pylori (strain ATCC 700392 / 26695) (Campylobacterpylori)). The experiment in a line: Potency index, ratio of AHA IC50 to compound IC50 for Helicobacter pylori ATCC 43504 urease.
In test [5] the target is T1, Urease subunit alpha/Urease subunit beta. The experiment in a line: Mixed-type competitive inhibition of Helicobacter pylori ATCC 43504 urease using urea as substrate by Lineweaver-burk plot analysis.
Test [6] has the same target. Put plainly: Inhibition of Helicobacter pylori urease. An outline of the steps:
as §1

As usually defined, the IC50 is the midpoint of a concentration-inhibition curve. What is called Ki is the equilibrium dissociation constant of an inhibitor or competing ligand from its target. A low value points to a stronger hold on the target.

T1 sequence (P69996 whole entry): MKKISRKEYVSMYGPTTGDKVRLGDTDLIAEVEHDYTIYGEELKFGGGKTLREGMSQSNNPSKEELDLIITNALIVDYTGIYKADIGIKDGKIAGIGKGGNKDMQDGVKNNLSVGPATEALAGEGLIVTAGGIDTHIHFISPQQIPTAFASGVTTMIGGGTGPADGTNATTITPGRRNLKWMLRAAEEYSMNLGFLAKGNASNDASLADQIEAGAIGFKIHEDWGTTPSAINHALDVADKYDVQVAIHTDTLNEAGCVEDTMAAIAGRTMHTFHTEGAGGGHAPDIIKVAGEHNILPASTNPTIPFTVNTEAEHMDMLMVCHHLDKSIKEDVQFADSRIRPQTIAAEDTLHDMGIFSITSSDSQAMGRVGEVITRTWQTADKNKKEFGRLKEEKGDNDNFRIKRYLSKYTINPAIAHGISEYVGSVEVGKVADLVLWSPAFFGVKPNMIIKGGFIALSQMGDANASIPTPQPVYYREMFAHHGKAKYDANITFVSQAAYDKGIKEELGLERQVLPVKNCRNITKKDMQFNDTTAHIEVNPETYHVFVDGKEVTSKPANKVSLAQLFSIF
T1 sequence (P14916 whole entry, further chain): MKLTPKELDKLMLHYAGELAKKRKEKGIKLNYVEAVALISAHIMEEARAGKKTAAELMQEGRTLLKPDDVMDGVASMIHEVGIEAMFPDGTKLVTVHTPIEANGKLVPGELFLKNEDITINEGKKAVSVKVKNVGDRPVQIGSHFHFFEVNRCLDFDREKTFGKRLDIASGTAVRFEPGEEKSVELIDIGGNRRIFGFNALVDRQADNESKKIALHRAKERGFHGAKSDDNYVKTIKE
T2 sequence (P14916 whole entry, looked up): as the sequence (P14916 whole entry, further chain) above
T2 sequence (P69996 whole entry, looked up): as the sequence (P69996 whole entry) above

With `CN(C)c1ccc(C(=O)NO)cc1`, the IC50 in test [1] was found to be 77.9 µM.

Turning to `O=C(CC(O)c1ccccc1)NO` (racemic), the IC50 in test [1] worked out at 15.6 µM.

In the case of `COc1ccccc1C(O)CC(=O)NO` (racemic), the IC50 in test [1] was found to be 38.5 µM.

On to `O=C(CC(O)c1ccccc1Cl)NO` (racemic), for which the figures for the IC50 in test [2] and in test [1] were 9.21 µM and 1.19 µM, respectively. Further, the Ratio IC50 in test [3] is 3.

`O=C(CC(O)c1ccccc1F)NO` (racemic): the IC50 in test [1] is 5.6 µM.

On to `O=C(CC(O)c1cccc(O)c1)NO` (racemic), for which the IC50 in test [1] came to 131 µM.

For the molecule `COc1cccc(C(O)CC(=O)NO)c1` (racemic), the IC50 in test [1] was found to be 23.2 µM.

As for `O=C(CC(O)c1cccc(Cl)c1)NO` (racemic), the Ratio IC50 in test [4] was determined as 330. In addition, the IC50 amounted to 0.36 µM in test [2] and 0.083 µM in test [1]. The affinity in test [5], expressed as Ki, was 0.014 µM.

Regarding `O=C(CC(O)c1cccc(F)c1)NO` (racemic), the IC50 in test [2] worked out at 13.3 µM; in test [1], 3.99 µM. In test [3], the Ratio IC50 worked out at 3.

With `O=C(CC(O)c1cccc(C(F)(F)F)c1)NO` (racemic), the IC50 in test [2] worked out at 6.81 µM; in test [1] it was 1.22 µM. Moreover, the Ratio IC50 in test [3] was 3.

On to `COc1ccc(C(O)CC(=O)NO)cc1` (racemic), for which, in test [1], the IC50 amounted to 75.1 µM.

For the molecule `O=C(CC(O)c1ccc(OCc2ccccc2)cc1)NO` (racemic), the IC50 in test [1] is 61.5 µM.

As to `O=C(CC(O)c1ccc(Cl)cc1)NO` (racemic), the IC50 in test [1] was 3.39 µM.

`O=C(CC(O)c1ccc(F)cc1)NO` (racemic): the IC50 in test [1] was determined as 8.01 µM.

As to `O=C(CC(O)c1ccc(C(F)(F)F)cc1)NO` (racemic), the IC50 in test [1] is 7.89 µM.

Regarding `CN(C)c1ccc(C(O)CC(=O)NO)cc1` (racemic), the IC50 in test [1] came out at 7.13 µM.

Consider `O=C(CC(O)c1cccc(Cl)c1Cl)NO` (racemic), for which the IC50 in test [2] amounted to 0.91 µM; in test [1] it was 0.23 µM. Also, the Ki in test [5] amounted to 0.045 µM. In addition, the Ratio IC50 in test [3] was 4.

As to `O=C(CC(O)c1ccc(Cl)c(Cl)c1)NO` (racemic), the IC50 was found to be 1.42 µM in test [2] and 0.37 µM in test [1]. Besides, in test [3], the Ratio IC50 was found to be 3.

Consider `O=C(CC(O)c1cc(Cl)ccc1O)NO` (racemic), for which the half-inhibitory concentration (IC50) in test [2] amounted to 11.3 µM; in test [1], 1.28 µM. Further, the Ratio IC50 in test [3] came out at 8.8.

Take `COc1ccc(F)cc1C(O)CC(=O)NO` (racemic): the IC50 in test [1] is 11 µM.

For `O=C(CC(O)c1cc(Cl)cc(Cl)c1O)NO` (racemic), the IC50 in test [2] was determined as 8.9 µM; in test [1], 1.04 µM. The Ratio IC50 in test [3] stood at 3.

Take `CC(=O)NO` [ACETOHYDROXAMIC ACID]: the IC50 in test [2] is 110 µM; in test [1], 27.6 µM.

In test [6], `O=c1c(O)c(-c2ccc(O)c(O)c2)oc2cc(O)cc(O)c12` [QUERCETIN] gave an IC50 of 11.2 µM.
